# Laboratory results: ChEMBL document CHEMBL5137109, “Tunable Cysteine-Targeting Electrophilic Heteroaromatic Warheads Induce Ferroptosis” (J Med Chem, 2022)
# Calls of active or inactive are those of the source. No cut-off for these calls is given here.
# How the values were obtained:
# NCI-H522 [1] = assay: Cytotoxicity against human NCI-H522 cells assessed as reduction in cell viability incubated for 3 days by methylene blue staining based analysis; type: functional; conditions: NCI-H522, 72 h
# HCT-116 = assay: Cytotoxicity against human HCT-116 cells assessed as reduction in cell viability incubated for 3 days by methylene blue staining based analysis; type: functional; conditions: HCT-116, 72 h
# [2] = biological target: T1, Thioredoxin reductase 1, cytoplasmic (Homo sapiens) (UniProt Q16881); assay: Binding affinity to TXRD1 in human NCI-H522 cells at 10 uM incubated for 1 hr by Biotin-TAMRA pull down based western blot analysis; type: cell-based
# T1 sequence (whole entry): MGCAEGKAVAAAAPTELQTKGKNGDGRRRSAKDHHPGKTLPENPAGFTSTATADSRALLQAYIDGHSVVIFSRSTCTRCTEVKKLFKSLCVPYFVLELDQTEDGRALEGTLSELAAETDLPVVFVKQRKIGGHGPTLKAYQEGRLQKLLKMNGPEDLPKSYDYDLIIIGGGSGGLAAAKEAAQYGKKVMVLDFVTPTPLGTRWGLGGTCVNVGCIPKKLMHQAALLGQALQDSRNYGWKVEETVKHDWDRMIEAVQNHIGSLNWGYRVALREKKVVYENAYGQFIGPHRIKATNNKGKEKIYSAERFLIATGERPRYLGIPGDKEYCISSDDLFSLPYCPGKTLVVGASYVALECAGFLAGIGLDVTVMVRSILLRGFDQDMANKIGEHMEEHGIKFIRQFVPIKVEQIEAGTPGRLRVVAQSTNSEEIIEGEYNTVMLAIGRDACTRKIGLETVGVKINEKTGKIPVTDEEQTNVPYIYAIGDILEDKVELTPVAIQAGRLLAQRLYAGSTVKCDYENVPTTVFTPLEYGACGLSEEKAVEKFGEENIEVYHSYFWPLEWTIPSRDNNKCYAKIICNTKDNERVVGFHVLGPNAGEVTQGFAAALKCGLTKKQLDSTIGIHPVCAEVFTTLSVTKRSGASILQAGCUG
# In short: (§1)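 Probe or control given to cells for 1 h at 37 °C, two 10 cm dishes per treatment. Lysates precleared with streptavidin, then clicked to biotin-TAMRA azide (20 min RT plus 10 min 37 °C). Proteins precipitated, captured overnight on streptavidin beads and washed with RIPA/PBS. Bead eluates separated on 12.5% SDS-PAGE and immunoblotted, with milk blocking, primary antibody overnight at 4 °C, HRP secondary and ECL.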
# NCI-H522 [3] = assay: Induction of lipid peroxidation in human NCI-H522 cells assessed as increase in C11-BODIPY oxidation at 5 uM incubated for 6 hrs by flow cytometry relative to control; type: functional
# In short: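 NCI-H522 cells at ~70% density, plated overnight, treated with compound or DMSO together with C11-BODIPY 581/591 (1 μM) for 3 h or 6 h. Cells then PBS-washed, trypsinised, resuspended in PBS with 2% FBS and read by flow cytometry, preferably 20*10³ cells. Oxidation compared with DMSO treatment.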
# NCI-H522 [4] = assay: Cytotoxicity against human NCI-H522 cells assessed as time required to cause 50% irreversible cell death treated with compound followed by washing for every 30 mins for 6 hrs by methylene blue staining based analysis; type: functional
# In short: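 NCI-H522 cells, 5*10³/well (n=3), plated overnight, then treated with compound or DMSO. Wells washed immediately after treatment and then at 30-min intervals up to 6 h; last wells not washed. Methylene blue in 50% ethanol fix/stain 30 min RT, dye dissolved in 0.1N HCl, A668. Each point taken as % survival of matching DMSO-treated cells.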
# [5] = Selectivity ratio of IC50 for human HCT-116 cells to IC50 for human NCI-H522 cells by methylene blue staining based analysis; type: functional
# U2OS = assay: Cytotoxicity against human U2OS cells assessed as reduction in cell viability incubated for 3 days by methylene blue staining based analysis; type: functional; conditions: 72 h
# [6] = biological target: T2, Phospholipid hydroperoxide glutathione peroxidase GPX4 (Homo sapiens) (UniProt P36969); assay: Binding affinity to GPX4 in human NCI-H522 cells assessed as increase in aggregation temperature at 0.5 uM incubated for 1 hr by CETSA analysis; type: cell-based
# T2 sequence (whole entry): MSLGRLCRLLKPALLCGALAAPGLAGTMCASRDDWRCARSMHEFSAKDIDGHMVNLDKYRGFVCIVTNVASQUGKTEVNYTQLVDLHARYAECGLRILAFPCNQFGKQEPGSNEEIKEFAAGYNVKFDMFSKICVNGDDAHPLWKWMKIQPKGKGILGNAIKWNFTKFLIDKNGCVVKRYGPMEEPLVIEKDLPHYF
# In short: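 Cells ~80% confluent treated 1 h (vehicle DMSO 0.1% v/v), trypsinized, washed, resuspended in PBS and aliquots heated at temperatures between 43–67 °C for 3 min. Cells then pelleted and lysed in NP-40/Tris buffer. Soluble fraction analysed by SDS-PAGE and western blot, and aggregation temperature compared with DMSO. Mean ± SD, n = 3, t-test.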
# NCI-H522 [7] = assay: Induction of lipid peroxidation in human NCI-H522 cells assessed as increase in C11-BODIPY oxidation at 0.5 uM incubated for 3 hrs by flow cytometry; type: functional, cell-based
# In short: (§2)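 NCI-H522 cells (~70% density) plated in dishes overnight, then treated with compound or DMSO plus C11-BODIPY 581/591 (1 μM) added at treatment. After 3 h or 6 h, cells washed, trypsinized, resuspended in PBS with 2% FBS and analysed by flow cytometry (preferably 20×10³ cells). Oxidation compared with DMSO treatment.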
# [8] = Cytotoxicity against human WI-38 cells assessed as reduction in cell viability incubated for 3 days by methylene blue staining based analysis; type: toxicity
# MDA-MB-468 = assay: Cytotoxicity against human MDA-MB-468 cells assessed as reduction in cell viability incubated for 3 days by methylene blue staining based analysis; type: functional; conditions: MDA-MB-468, 72 h
# HeLa = assay: Cytotoxicity against human HeLa cells assessed as reduction in cell viability incubated for 3 days by methylene blue staining based analysis; type: functional; conditions: 72 h
# [9] = Ratio of IC50 for cytotoxicity against human NCI-H522 cells in presence of ferroptosis inhibitor, liproxstatin-1 to IC50 for cytotoxicity against human NCI-H522 cells; type: functional
# In short: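 NCI-H522 cells, 25*10³/well (n=3), plated overnight, treated with compound with or without Liproxstatin-1 (0.25 μM). After 3 days, methylene blue in 50% ethanol fix/stain 30 min RT, dye dissolved in 0.1N HCl, A668. Fold change = IC₅₀ with Liproxstatin-1 / IC₅₀ without.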
# HT-1080 = assay: Cytotoxicity against human HT-1080 cells assessed as reduction in cell viability incubated for 3 days by methylene blue staining based analysis; type: functional; conditions: HT-1080, 72 h
# [10] = Cytotoxicity against mouse MEF cells assessed as reduction in cell viability incubated for 3 days by methylene blue staining based analysis; type: toxicity
# MDA-MB-231 = assay: Cytotoxicity against human MDA-MB-231 cells assessed as reduction in cell viability incubated for 3 days by methylene blue staining based analysis; type: functional; conditions: MDA-MB-231, 72 h
# NCI-H522 [11] = assay: Cytotoxicity against human NCI-H522 cells assessed as reduction in cell viability incubated for 3 days in presence of ferroptosis inhibitor, liproxstatin-1 by methylene blue staining based analysis; type: functional; conditions: NCI-H522, 72 h
# In short: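 NCI-H522 cells seeded at 25×10³/well (n=3), adhered overnight, then exposed to compound with or without liproxstatin-1 (0.25 μM). After 3 days, methylene blue staining with HCl elution and A668. Results given as % relative to DMSO control, mean ± SD, n=3, one-way ANOVA. Fold change is IC50 (with liproxstatin-1)/IC50 (alone).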
# [12] = biological target: T2, Phospholipid hydroperoxide glutathione peroxidase GPX4 (Homo sapiens); assay: Binding affinity to GPX4 in human NCI-H522 cells at 10 uM incubated for 1 hr by Biotin-TAMRA pull down based western blot analysis; type: cell-based; in short: as §1
# [13] = biological target: T1, Thioredoxin reductase 1, cytoplasmic (Homo sapiens); assay: Binding affinity to TXRD1 in human NCI-H522 cells at 10 uM incubated for 1 hr by Biotin-TAMRA pull down based mass spectrometry; type: cell-based
# In short: (§3)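 Cells ~70% density, five 10 cm dishes per treatment, exposed to alkyne probe or control for 1 h at 37 °C, then lysed (NP-40/Tris). Lysate precleared on streptavidin beads 2 h at 4 °C, then CuAAC with biotin-TAMRA azide, THPTA, CuSO4 and ascorbate for 30 min at RT. Proteins MeOH/CHCl3 precipitated, enriched overnight on streptavidin, checked by in-gel fluorescence. Reduced/alkylated, trypsin-digested, nano LC-MS/MS. Filtered at 1% FDR, ≥2 unique peptides.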
# [14] = biological target: T3, Glutathione S-transferase omega-1 (Homo sapiens) (UniProt P78417); assay: Binding affinity to GSTO1 in human NCI-H522 cells at 10 uM incubated for 1 hr by Biotin-TAMRA pull down based mass spectrometry; type: cell-based; in short: as §3
# T3 sequence (whole entry): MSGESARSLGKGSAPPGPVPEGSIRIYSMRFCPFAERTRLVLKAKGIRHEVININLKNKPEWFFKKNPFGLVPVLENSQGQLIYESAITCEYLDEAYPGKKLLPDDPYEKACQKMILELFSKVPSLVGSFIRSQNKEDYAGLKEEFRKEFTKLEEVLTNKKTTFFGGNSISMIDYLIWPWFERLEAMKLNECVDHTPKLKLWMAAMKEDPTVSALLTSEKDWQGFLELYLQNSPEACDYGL
# [15] = biological target: T3, Glutathione S-transferase omega-1 (Homo sapiens); assay: Binding affinity to GSTO1 in human NCI-H522 cells at 10 uM incubated for 1 hr by Biotin-TAMRA pull down based western blot analysis; type: cell-based; in short: as §1
# NCI-H522 [16] = assay: Induction of lipid peroxidation in human NCI-H522 cells assessed as increase in C11-BODIPY oxidation at 10 uM incubated for 6 hrs by flow cytometry; type: functional, cell-based; in short: as §2
# [17] = biological target: T2, Phospholipid hydroperoxide glutathione peroxidase GPX4 (Homo sapiens); assay: Binding affinity to GPX4 in human NCI-H522 cells at 10 uM incubated for 1 hr by Biotin-TAMRA pull down based mass spectrometry; type: cell-based; in short: as §3
smiles,measurement,setting,value
C#CCNC(=O)c1csc(C#Cc2ccccc2)n1,IC50,NCI-H522 [1],> 40000 nM
same,IC50,HCT-116,> 40000 nM
same,Activity,[2],Active
C#Cc1nc2ccccc2s1,fold change (FC),NCI-H522 [3],>5
same,IC50,NCI-H522 [1],860 nM
same,IC50,HCT-116,19600 nM
same,IT50,NCI-H522 [4],1.7 h
same,Ratio IC50,[5],22.8
C#Cc1nc(C(=O)N2CCN(C(c3ccc(Cl)cc3)c3ccc(Cl)cc3)CC2)cs1,IC50,U2OS,367 nM
same,deltaT,[6],7 °C
same,Activity,NCI-H522 [7],Active
same,IC50,NCI-H522 [1],17 nM
same,IC50,HCT-116,> 1000 nM
same,IC50 at 3 days,[8],22 nM
same,IC50,MDA-MB-468,84 nM
same,IC50,HeLa,242 nM
same,Ratio IC50,[9],464.353
same,IC50,HT-1080,19 nM
same,IC50 at 3 days,[10],10 nM
same,IC50,MDA-MB-231,21 nM
same,IC50,NCI-H522 [11],7890 nM
C#CCNC(=O)c1csc(C#C)n1,Activity,[12],Active
same,Activity,[13],Active
same,IC50,NCI-H522 [1],2100 nM
same,IC50,HCT-116,19200 nM
same,Activity,[14],Active
same,Activity,[15],Active
same,Activity,NCI-H522 [16],Active
same,Activity,[17],Active
